Results on 2 compounds are retold here after ChEMBL document CHEMBL1139103, “Identification of novel glycine sulfonamide antagonists for the EP1 receptor” (Bioorg Med Chem Lett, 2007).

Bounds are passed on as bounds.

The target in test [1] is T1, Prostaglandin E2 receptor EP3 subtype (Homo sapiens, UniProt P43115).
T1 sequence (P43115 whole entry): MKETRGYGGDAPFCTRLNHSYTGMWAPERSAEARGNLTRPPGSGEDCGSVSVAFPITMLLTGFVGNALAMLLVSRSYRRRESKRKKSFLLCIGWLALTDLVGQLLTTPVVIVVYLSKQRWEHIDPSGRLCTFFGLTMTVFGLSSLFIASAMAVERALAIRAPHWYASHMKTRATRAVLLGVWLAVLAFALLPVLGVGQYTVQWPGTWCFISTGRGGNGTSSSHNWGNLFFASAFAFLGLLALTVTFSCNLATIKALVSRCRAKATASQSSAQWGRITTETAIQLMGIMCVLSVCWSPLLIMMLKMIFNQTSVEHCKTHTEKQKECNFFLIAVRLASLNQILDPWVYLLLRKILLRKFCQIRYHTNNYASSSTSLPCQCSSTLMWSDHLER
The test is described as follows: Antagonist activity at human EP3 expressed in CHOK1 cells receptor assessed as inhibition intracellular calcium mobilization by FLIPR assay. Type of test: functional, cell-based, CHO-K1. In a few lines: (§1)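 Stable EP1- or EP3-transfected CHO-K1 whole cells loaded with calcium-sensitive dye Fluo-3; inhibition of PGE2-evoked intracellular Ca2+ mobilisation read on a fluorimetric imaging plate reader (FLIPR). IC50s converted to pKi. Means of at least two experiments unless specified.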

For test [2], the species on record is Homo sapiens. Briefly: Selectivity for EP1 receptor over EP3 receptor.
For test [3], the target named is T2, Thromboxane A2 receptor (Homo sapiens, UniProt P21731).
T2 sequence (P21731 whole entry): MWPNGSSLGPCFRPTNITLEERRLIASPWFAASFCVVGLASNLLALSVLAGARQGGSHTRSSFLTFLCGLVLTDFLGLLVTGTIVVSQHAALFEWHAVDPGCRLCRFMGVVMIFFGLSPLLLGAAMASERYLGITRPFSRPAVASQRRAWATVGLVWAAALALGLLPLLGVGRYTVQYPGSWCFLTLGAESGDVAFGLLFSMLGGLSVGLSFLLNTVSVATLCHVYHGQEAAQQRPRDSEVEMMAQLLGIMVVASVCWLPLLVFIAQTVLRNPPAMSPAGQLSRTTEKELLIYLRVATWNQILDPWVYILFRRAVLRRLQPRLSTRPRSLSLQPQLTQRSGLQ
The test is described as follows: Inhibition of TP receptor.

Test [4] concerns the target Prostaglandin F2-alpha receptor (Homo sapiens, UniProt P43088). The test is described as follows: Inhibition of FP receptor.
Test [5] concerns the target T3, Cytochrome P450 1A2 (Homo sapiens, UniProt P05177).
T3 sequence (P05177 whole entry): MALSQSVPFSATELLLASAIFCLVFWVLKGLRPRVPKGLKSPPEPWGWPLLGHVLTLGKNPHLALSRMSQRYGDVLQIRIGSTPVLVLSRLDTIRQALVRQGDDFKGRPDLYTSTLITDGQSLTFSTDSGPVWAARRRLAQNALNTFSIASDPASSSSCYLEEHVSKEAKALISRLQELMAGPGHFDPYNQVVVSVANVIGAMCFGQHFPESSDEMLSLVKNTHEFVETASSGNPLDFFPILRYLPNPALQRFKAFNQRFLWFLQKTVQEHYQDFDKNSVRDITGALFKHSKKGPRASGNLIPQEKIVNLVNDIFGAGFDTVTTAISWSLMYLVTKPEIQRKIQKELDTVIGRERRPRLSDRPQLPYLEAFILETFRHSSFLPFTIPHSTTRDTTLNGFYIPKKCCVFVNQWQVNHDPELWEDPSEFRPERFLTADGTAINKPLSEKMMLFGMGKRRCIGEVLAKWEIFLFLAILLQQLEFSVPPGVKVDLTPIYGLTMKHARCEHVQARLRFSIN
The test is described as follows: Inhibition of CYP1A2. Type of test: ADME.

The target in test [6] is Cytochrome P450 2C9 (Homo sapiens, UniProt P11712). Briefly: Inhibition of CYP2C9. Format: ADME.
In test [7] the target is Cytochrome P450 2C19 (Homo sapiens, UniProt P33261). The test is described as follows: Inhibition of CYP2C19. Type of test: ADME.
The target of test [8] is Cytochrome P450 2D6 (Homo sapiens, UniProt P10635). Briefly: Inhibition of CYP2D6. Type of test: ADME.
In test [9] the target is Cytochrome P450 3A4 (Homo sapiens, UniProt P08684). Briefly: Inhibition of CYP3A4. Type of test: ADME.
For test [10], the target named is T4, Prostaglandin E2 receptor EP1 subtype (Homo sapiens, UniProt P34995).
T4 sequence (P34995 whole entry): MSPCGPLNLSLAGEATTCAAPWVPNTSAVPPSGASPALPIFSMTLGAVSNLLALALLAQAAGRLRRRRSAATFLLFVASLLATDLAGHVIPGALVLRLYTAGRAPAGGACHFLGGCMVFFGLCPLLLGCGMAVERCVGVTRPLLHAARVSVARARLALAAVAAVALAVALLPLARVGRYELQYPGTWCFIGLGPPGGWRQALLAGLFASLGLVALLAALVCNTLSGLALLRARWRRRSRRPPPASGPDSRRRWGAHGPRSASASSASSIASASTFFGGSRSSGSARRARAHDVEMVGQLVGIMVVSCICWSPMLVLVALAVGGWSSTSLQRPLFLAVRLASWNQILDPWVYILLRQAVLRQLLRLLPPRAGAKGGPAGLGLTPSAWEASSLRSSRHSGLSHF
Briefly: Antagonist activity at human EP1 expressed in CHOK1 cells receptor assessed as inhibition of intracellular calcium mobilization by FLIPR assay. Format: functional, cell-based, CHO-K1. In a few lines: as §1
Background: A change in cytosolic calcium serves as a functional read-out for many receptors and channels.

The target of test [11] is T4, Prostaglandin E2 receptor EP1 subtype. The test is described as follows: Displacement of [3H]PGE2 from EP1 expressed in CHO cells. Format: cell-based. Put shortly: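 Membranes from stable EP1-transfected CHO-K1 cells incubated with compound and [3H]-PGE2 (3 nM final) for 30 min at 30 °C. Bound radioactivity counted by liquid scintillation. Means of at least four experiments.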
For orientation: Loss of bound radioactivity is the signal in a displacement assay; it reports binding, not function.

Test [12] shares this target. Briefly: Antagonist activity at human EP1 receptor expressed in CHO cells receptor by […] reporter gene assay. Format: functional, cell-based. Conditions: read-out: pA2 (converted). Put shortly: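 CHO cells stably co-transfected with NFAT reporter gene and human EP1 (pCIN3) were quiesced 24 h before assay. PGE2 concentration-response curves run without antagonist and with five antagonist concentrations, 4 h incubation, luciferase readout. Dose ratios from PGE2 EC50s; log(dose ratio − 1) vs log[antagonist] fitted by linear regression to give pA2 and slope.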
For orientation: Reporter assays use an easily measured gene product as a stand-in for the process of interest.

Chain of Cytochrome P450 2C9 (P11712 whole entry): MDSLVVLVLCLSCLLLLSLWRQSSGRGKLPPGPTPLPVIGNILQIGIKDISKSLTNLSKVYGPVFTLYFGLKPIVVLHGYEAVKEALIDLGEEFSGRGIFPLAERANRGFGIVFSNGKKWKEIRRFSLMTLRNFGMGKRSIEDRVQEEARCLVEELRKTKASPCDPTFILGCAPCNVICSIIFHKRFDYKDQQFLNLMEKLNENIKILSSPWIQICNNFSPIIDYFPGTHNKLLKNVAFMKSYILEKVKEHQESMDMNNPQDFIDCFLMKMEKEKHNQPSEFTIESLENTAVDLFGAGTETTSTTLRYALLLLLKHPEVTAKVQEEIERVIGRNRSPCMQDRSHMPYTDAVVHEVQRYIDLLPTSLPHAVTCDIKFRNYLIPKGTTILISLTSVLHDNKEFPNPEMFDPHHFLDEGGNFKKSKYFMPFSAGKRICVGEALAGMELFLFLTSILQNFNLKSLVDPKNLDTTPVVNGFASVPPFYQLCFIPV
Chain of Cytochrome P450 3A4 (P08684 whole entry): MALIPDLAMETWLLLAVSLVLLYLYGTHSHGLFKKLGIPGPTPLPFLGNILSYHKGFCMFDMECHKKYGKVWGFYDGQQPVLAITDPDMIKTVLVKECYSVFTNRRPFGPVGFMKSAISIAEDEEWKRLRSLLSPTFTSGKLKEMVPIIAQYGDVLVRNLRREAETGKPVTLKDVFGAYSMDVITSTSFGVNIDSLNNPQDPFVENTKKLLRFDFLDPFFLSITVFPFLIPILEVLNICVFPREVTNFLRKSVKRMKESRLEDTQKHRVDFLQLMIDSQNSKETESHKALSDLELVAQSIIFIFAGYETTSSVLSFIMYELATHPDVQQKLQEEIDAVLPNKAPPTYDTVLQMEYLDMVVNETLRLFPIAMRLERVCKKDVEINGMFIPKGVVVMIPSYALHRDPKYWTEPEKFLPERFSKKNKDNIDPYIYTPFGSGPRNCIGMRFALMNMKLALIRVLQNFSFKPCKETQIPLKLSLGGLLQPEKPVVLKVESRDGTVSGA
Chain of Prostaglandin F2-alpha receptor (P43088 whole entry): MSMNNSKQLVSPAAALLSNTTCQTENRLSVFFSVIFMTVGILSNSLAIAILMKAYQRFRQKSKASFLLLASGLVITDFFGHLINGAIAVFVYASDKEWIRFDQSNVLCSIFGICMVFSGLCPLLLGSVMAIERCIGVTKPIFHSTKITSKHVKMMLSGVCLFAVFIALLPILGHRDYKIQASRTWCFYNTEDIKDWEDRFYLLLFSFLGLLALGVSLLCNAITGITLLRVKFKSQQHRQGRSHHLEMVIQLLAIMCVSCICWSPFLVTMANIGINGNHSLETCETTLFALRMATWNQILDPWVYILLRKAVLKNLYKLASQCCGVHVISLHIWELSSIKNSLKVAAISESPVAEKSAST
Chain of Cytochrome P450 2C19 (P33261 whole entry): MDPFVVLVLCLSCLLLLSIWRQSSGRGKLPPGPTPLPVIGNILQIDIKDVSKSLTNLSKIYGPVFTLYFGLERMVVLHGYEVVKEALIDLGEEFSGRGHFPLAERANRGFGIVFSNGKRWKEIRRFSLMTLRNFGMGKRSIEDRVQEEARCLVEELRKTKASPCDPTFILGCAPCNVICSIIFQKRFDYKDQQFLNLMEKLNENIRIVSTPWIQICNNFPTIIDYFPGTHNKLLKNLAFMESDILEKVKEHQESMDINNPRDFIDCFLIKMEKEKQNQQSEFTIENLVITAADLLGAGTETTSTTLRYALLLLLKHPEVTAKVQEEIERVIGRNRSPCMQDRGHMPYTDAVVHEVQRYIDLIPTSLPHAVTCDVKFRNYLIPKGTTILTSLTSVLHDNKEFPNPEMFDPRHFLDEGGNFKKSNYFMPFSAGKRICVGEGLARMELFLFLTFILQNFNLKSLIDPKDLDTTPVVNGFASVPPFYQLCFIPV
Chain of Cytochrome P450 2D6 (P10635 whole entry): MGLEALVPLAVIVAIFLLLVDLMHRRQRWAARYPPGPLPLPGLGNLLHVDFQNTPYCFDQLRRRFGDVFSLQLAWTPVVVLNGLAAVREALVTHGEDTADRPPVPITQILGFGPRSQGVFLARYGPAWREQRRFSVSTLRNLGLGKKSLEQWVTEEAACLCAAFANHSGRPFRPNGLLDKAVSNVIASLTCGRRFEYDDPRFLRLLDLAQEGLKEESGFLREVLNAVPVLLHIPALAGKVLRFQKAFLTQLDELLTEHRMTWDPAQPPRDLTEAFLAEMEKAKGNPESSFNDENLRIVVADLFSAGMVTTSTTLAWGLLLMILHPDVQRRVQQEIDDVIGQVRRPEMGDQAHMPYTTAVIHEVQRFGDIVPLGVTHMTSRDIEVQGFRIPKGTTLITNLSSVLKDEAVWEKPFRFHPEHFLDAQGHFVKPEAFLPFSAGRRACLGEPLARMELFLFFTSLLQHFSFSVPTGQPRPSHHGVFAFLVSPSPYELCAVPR

The Ki is a measure of affinity in units of concentration, obtained from inhibition or displacement. In general, IC50 refers to the concentration that gives 50% inhibition. A high value points to weaker potency in that assay. On to `CCc1ccccc1N(CC(=O)NCc1ccc(Cl)cc1)S(=O)(=O)c1ccc(C)cc1`, for which the values for the Ki in test [1], in test [10] and in test [11] were 794 nM, 11.5 nM and 10 nM, respectively. Besides, in test [2], the Ratio pKi is 100. Further, the IC50 is greater than 10000 nM in [3]; 4170 nM in test [4]; 31600 nM in [5]; 6310 nM in test [6]; 2000 nM in test [7]; 100000 nM in test [8]. In addition, the IC50 in test [9] was 251 nM.
As for `CCc1ccccc1N(CC(=O)NCCc1ccc(OC)c(OC)c1)S(=O)(=O)c1ccc(C)cc1`, the Ki in [10] is 13.5 nM. Also, in test [12], the Kb is 5.01 nM.
